Experiment [1] concerns HepG2. Description: Upregulation of RARgamma expression in human HepG2 cells at 2 uM incubated for 2 to 12 hrs by Western blot analysis. It counts as functional, cell-based. The note with it: time 2-12 hrs. The essentials: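 HepG2 cells given 2.0 µM for the indicated times. RXRα, RARγ and Nur77 detected by western blot: RIPA lysis with protease and phosphatase inhibitors, 40-80 µg protein by SDS-PAGE, nitrocellulose, 5% milk block, primary antibody overnight, HRP secondary, chemiluminescence read-out.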
(A western blot detects proteins with antibodies after separation by electrophoresis.)

Experiment [2] relates to HepG2. In words: Antiproliferative activity against human HepG2 cells assessed as reduction in cell viability at 2 uM by MTT assay. In kind it is functional, cell-based. The note with it: time 12-48 hrs, TDE = time-dependent effect. The gist of the method: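 Cells treated with 2.0 µM over a time course; viability read by MTT. HepG2, SMMC-7721 kept in DMEM, QGY-7703 in RPMI 1640, with 10% FBS at 37 °C and 5% CO2.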
(Formazan colour is commonly taken as a measure of viable cells.)

Experiment [3] deals with HepG2. In words: Induction of apoptosis in human HepG2 cells assessed as early apoptotic cells at 2 uM incubated for 12 hrs by Annexin V-FITC/PI staining based flow cytometry (reference value: 3.99 to 5.35%). It counts as functional. (In general: Flow cytometry measures light scatter and fluorescence of single cells or particles in a stream.)
Experiment [4] deals with HepG2. Description: Induction of apoptosis in human HepG2 cells assessed as live cells at 2 uM incubated for 12 hrs by Annexin V-FITC/PI staining based flow cytometry (reference value: 90.7 to 94%). In kind it is functional.
Experiment [5] relates to HepG2. In words: Disruption of mitochondrial membrane potential in human HepG2 cells assessed as green fluorescence intensity at 2 uM incubated for 12 hrs by JC-1 staining based flow cytometry (reference value: 41669 units). It counts as functional.
Experiment [6] has as its system HepG2. In words: Induction of autophagy in human HepG2 cells assessed as increase in Beclin 1 expression measured after 12 hrs by Western blot analysis. It counts as functional, cell-based. The note with it: dose 0.5-2 µM. The essentials:
(§1)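 HepG2, QGY-7703 and SMMC-7721 treated with graded concentrations for 12 h. Lysed in RIPA with inhibitors; 40-80 µg protein separated by SDS-PAGE, blotted to nitrocellulose, blocked 1 h in 5% milk, primary antibodies overnight (LC3, Beclin1, Bip, CHOP, TRB3), HRP secondaries, chemiluminescence.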

Experiment [7] concerns HepG2. Description: Induction of autophagy in Nur77 knockout human HepG2 cells assessed as increase in Beclin 1 expression at 2 uM measured after 6 to 12 hrs by Western blot analysis. It counts as functional, cell-based. The note with it: time 6-12 hrs. The gist of the method:
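Scrambled-control and shNur77 HepG2 given DMSO or 2.0 µM for 6 or 12 h; immunoblotting of RIPA lysates for LC3, Beclin1 and Nur77 after SDS-PAGE and nitrocellulose transfer, chemiluminescent detection.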

The test system of the next experiment is QGY-7703. Description: Induction of endoplasmic reticulum stress in human QGY-7703 cells assessed as increase in bip protein expression incubated for 12 hrs by Western blot analysis. The note with it: dose 0.5-2 µM. It counts as functional, cell-based. The gist of the method: as §1
The test system of experiment [8] is HepG2. Description: Induction of endoplasmic reticulum stress in human HepG2 cells assessed as increase in TRB3 protein expression incubated for 12 hrs by Western blot analysis. In kind it is functional, cell-based. The note with it: dose 0.5-2 µM. The essentials:
as §1

The subject of experiment [9] is HepG2. In words: Induction of endoplasmic reticulum stress in Nur77 […] human HepG2 cells assessed as TRB3 protein expression at 2 uM incubated for 12 hrs by Western blot analysis. In kind it is functional, cell-based. The essentials:
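HepG2 and shNur77 HepG2 exposed to DMSO or 2.0 µM for 6 and 12 h; lysates immunoblotted for TRB3, Bip, CHOP and Nur77 (SDS-PAGE, nitrocellulose, overnight primary antibodies, HRP secondary, chemiluminescence).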

In experiment [10] the test system is HepG2. Description: Induction of apoptosis in human HepG2 cells assessed as cleaved caspase-9 expression at 2 uM pretreated with autophagy inhibitor, 3-methyladenine for 2 hrs followed by incubation with compound for 12 hrs by Western blot analysis. It counts as functional, cell-based. The gist of the method:
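HepG2 cells grown to confluence were pretreated 2 h with 2 mM 3-MA (autophagy inhibitor) or 2 mM 4-PBA (ER stress inhibitor), then exposed to compound for 12 h. Proteins (40–80 µg, RIPA lysate) were resolved by SDS-PAGE and blotted for PARP, cleaved caspase-3/-9, Bcl-2 and Bax, with chemiluminescent detection.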

For experiment [11], the system named is HepG2. In words: Antitumor activity against human HepG2 cells xenografted in BALB/c mouse assessed as tumor weight at 20 mg/kg/day, ip administered for 15 days (reference value: 0.86 +/- 0.18 g). In kind it is functional. The note with it: dose 10 mg/kg/day; time 15 day; in the assay text read “10 mg/kg/day” for “20 mg/kg/day”. The gist of the method:
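Subcutaneous flank xenograft of 5×10^6 HepG2 cells in 4-week-old male Balb/c nude mice. At about 100 mm³, 15 mice were randomized into three groups: vehicle, 10 or 20 mg/kg i.p. daily for 15 days. Tumor size was measured every day, and tumors were excised and weighed at the end.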

Experiment [12] has as its system HepG2. Description: Antitumor activity against human HepG2 cells xenografted in BALB/c mouse assessed as induction of autophagy by measuring increase in Beclin1 level in tumor tissue at 10 to 20 mg/kg/day, ip administered for 15 days by immunohistochemical analysis. In kind it is functional, organism-based. The note with it: dose 10-20 mg/kg/day, time 15.0 day. The gist of the method: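 HepG2 cells (5×10^6) injected subcutaneously into flanks of 4-week-old male Balb/c nude mice. At about 100 mm³, 15 mice were randomized to vehicle, 10 or 20 mg/kg i.p. once daily for 15 days. Tumors were then excised for immunostaining of paraffin sections (5 μm) or for western blot.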

A further experiment concerns Mus musculus. In words: Upregulation of Nur77 expression in tumor tissue of BALB/c mouse xenografted with human HepG2 cells at 10 to 20 mg/kg/day, ip administered for 15 days by immunohistochemical analysis. It counts as functional, organism-based. The note with it: dose 10-20 mg/kg/day, time 15.0 day. The gist of the method:
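Tumours taken from HepG2 xenograft mice after 15 days of daily i.p. dosing (10 or 20 mg/kg) or vehicle. Fixed in 4% paraformaldehyde, paraffin-embedded, cut into 5 µm sections. Immunostained with anti-Nur77 at 1:200.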

Experiment [13] addresses Nuclear receptor subfamily 4immunitygroup A member 1 (Homo sapiens, UniProt P22736). Description: Binding affinity to Nur77 ligand binding domain (unknown origin) assessed as decrease in fluorescence intensity of protein at 332 nm at 0.2 to 4 uM by fluorescence titration based analysis. The note with it: filed as modulator, dose 0.2-4 µM. The essentials: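 Intrinsic tryptophan fluorescence quench: 1 μM Nur77-LBD titrated with 0–4 μM ligand in about 0.2 μM steps (20 points). After 30 min at room temperature, read at 25 °C, excitation 280 nm, emission 340 nm. KD fitted to a two-state 1:1 complex model.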

The subject of experiment [14] is HepG2. Description: Induction of apoptosis in human HepG2 cells assessed as late apoptotic cells at 2 uM incubated for 12 hrs by Annexin V-FITC/PI staining based flow cytometry (reference value: 1.1 to 2.75%). In kind it is functional.
In experiment [15] the test system is HepG2. In words: Induction of apoptosis in human HepG2 cells assessed as increase in cleaved PARP level pretreated with nuclear export inhibitor, LMB followed by incubation with compound for 12 hrs by western blot analysis. In kind it is functional, cell-based.
For experiment [16], the system named is HepG2. Description: Induction of endoplasmic reticulum stress in human HepG2 cells transfected with shNur77 assessed as increase in PDI protein expression at 2 uM incubated for 6 hrs by confocal microsocopic analysis. It counts as functional, cell-based. The essentials:
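HepG2, or HepG2 plus shNur77 HepG2, treated with 2.0 µM for 6 h, fixed in 4% paraformaldehyde 20 min, permeabilised 0.1% Triton X-100, blocked in 5% BSA, stained with PDI antibody and imaged by confocal fluorescence microscopy.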

The source made the active and inactive calls. No cut-off for these calls is given here.

The values that follow come from ChEMBL document CHEMBL4765399, “Design, synthesis, and biological evaluation of 5-((8-methoxy-2-methylquinolin-4-yl)amino)-1H-indole-2-carbohydrazide derivatives as novel Nur77 modulators” (Eur J Med Chem, 2020).

Chain of Nuclear receptor subfamily 4immunitygroup A member 1 (P22736 whole entry, the tested form may be a part): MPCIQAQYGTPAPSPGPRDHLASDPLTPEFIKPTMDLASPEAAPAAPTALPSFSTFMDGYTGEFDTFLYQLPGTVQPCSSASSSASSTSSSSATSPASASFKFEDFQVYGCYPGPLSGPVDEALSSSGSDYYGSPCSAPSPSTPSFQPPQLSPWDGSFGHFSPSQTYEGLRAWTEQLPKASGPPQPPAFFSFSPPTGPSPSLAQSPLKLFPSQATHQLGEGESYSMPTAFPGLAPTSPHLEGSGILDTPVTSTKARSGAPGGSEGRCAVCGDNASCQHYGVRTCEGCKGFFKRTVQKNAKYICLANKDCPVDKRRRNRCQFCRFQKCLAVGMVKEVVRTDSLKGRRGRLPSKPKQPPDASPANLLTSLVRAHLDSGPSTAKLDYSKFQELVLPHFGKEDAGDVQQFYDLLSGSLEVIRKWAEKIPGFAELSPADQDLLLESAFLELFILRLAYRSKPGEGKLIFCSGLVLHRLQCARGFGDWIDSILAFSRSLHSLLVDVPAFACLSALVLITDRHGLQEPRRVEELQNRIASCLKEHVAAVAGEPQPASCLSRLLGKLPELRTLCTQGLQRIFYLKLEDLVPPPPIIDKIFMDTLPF

On to `COc1cccc2c(Nc3ccc4[nH]c(C(=O)N/N=C/c5ccc(SC)cc5)cc4c3)cc(C)nc12`, for which the result in the experiment with HepG2 [1], with HepG2 [9], with HepG2 [10], in the experiment on HepG2 [15] and in the experiment on HepG2 [16] was inactive. In addition, the Activity entry is “Tde” in the experiment with HepG2 [2]; 13% in the experiment with HepG2 [3]; 8.8% with HepG2 [4]; 71731 U with HepG2 [5]; “Dose-dependent effect” with HepG2 [6]; “Dose-dependent effect” in the experiment on QGY-7703. Besides, the Activity result is “Dose-dependent effect” in the experiment with HepG2 [8], 0.5 g in the experiment on HepG2 [11] and 55.6% in the experiment with HepG2 [14]. Further, the outcome (in the experiment with HepG2 [7]; in the experiment on HepG2 [12]; in the experiment on Mus musculus; in experiment [13]) was Active.
